Compounds with a hit are over-represented: about 5.1% of the library has one in this group of screens.
Hsp90 inh: displaces geldanamycin probe from tumor Hsp90. 0.35% of 64,000 active. P07900. NCI-N417 lysate Hsp90, Cy3B-geldanamycin FP displacement. inhibition, % at 30 µM;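 active means inhibition above 50%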;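 further: 0% = tracer plus lysate wells and 100% = tracer alone without lysate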
M1 ag: agonists of M1 muscarinic receptor | CHO-M1 cells, Fluo-4 calcium fluorescence, agonist mode; active compounds read high | B-score at 10 µM | 3% of 64,000 active | AID 626;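 active means fluorescence rise, raw or as B-score row- and column-corrected plate score, outside the 99.7% band of its plate's samples, either direction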
Ecoli tolC: growth inhibitors of E. coli BW25113 tolC mutant | 2.2% of 65,000 active | growth inhibition, % at 10 µM (by protocol) | AID 573 | OD615;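 active means growth inhibition at or above a cutoff equal to the mean over every tested compound plus 3 SD, cut at about 60% in these data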;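 further: growth measured after 20 h incubation at 37 °C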
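Test system: tolC-deleted E. coli BW25113 | Medium: LB with kanamycin 50 µg/mL | Compound dosing: Single concentration, 10 µM final per compound | Schedule: 37 °C, 20 h exposure | Measured by: OD at 615 nm | Evaluation: Percent growth inhibition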
BAP1 block: blocks human BAP1 ubiquitin-AMC hydrolysis | calls only at 20 µM | recombinant BAP1, Ub-AMC hydrolysis fluorescence kinetic; active compounds read low | 0.48% of 72,000 active | AID 436;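 active means activity remaining at or below 50% of control, provided the compound also passes the data quality filters; inactive means the rest, including low values that fail the filters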;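 further: 100% = DMSO wells rate and 0% = substrate alone blank rate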
M1 antag: M1 muscarinic receptor (rat) antagonism. CHO-M1 cells, Fluo-4 calcium, ACh EC80 antagonist mode; active compounds read low. B-score at 10 µM. 3.4% of 64,000 active. AID 628;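 active means calcium fluorescence response, raw or row-and-column corrected B-score, differing from the plate sample mean either way at a set confidence level, mostly lower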
Target sequence (P08482 whole entry, looked up): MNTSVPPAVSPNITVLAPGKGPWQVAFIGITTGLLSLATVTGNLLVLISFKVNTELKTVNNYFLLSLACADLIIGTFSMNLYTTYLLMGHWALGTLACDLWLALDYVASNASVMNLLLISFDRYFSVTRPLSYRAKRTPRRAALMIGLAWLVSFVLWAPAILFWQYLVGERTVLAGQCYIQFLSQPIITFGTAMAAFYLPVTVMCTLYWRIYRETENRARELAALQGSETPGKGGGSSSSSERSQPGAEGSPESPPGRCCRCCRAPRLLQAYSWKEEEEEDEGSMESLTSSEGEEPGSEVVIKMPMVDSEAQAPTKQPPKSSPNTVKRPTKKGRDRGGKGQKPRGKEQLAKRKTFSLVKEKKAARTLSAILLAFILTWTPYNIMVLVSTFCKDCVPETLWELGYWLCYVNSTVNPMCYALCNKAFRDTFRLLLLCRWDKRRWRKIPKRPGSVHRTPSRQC
Ecoli WT expand: E. coli BW25113 growth inhibition, expanded screen; OD600 absorbance; growth inhibition, % at 100 µM; 0.15% of 98,000 active; AID 710;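 active means growth inhibition above about 50% at one test dose, limit read from the data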;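 further: growth measured after 20 h incubation at 37 °C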
M1 agonist conf: confirmation of rat M1 muscarinic receptor agonists; shares compounds with M1 ag; AID 1488; 19% of 1,700 active; CHO-M1 cells, Fluo-4 calcium fluorescence, agonist mode; actives lie on both sides; fluorescence change (max-min) at 10 µM;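 active means fluorescence change differs from the solvent-only DMSO control mean at a set confidence level in both duplicate runs; inconclusive means differs from solvent-only control mean in just one of two runs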;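 further: an EC20 dose of acetylcholine follows compound addition during the same imaging run; raw fluorescence intensity difference in instrument units with no normalization to controls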
M4 ag counter: counter-screen for M1 agonists: activity at rat M4 receptor. fluorescence change (max-min) at 10 µM. CHO M4/Gqi5 cells, Fluo-4 calcium fluorescence, agonist mode; actives lie on both sides. shares compounds with M1 ag. 9% of 1,700 active;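 active means fluorescence change differing from the plate's solvent-only control wells at 99.7% confidence in both duplicates, whether higher or lower; inconclusive means differs from solvent controls in only one of two duplicates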
* marks the source's active call; other numbers are inactive results; i = inactive; ? = inconclusive; . = no result shown.

SMILES | Hsp90 inh | M1 ag | Ecoli tolC | BAP1 block | M1 antag | Ecoli WT expand | M1 agonist conf | M4 ag counter
CCN(CC)c1ccc2cc(NC(=O)CCC(=O)O)c(=O)oc2c1 | 0 | 289* | -16 | i | -1.6* | 1 | 1953* | 1754*
CCC1S/C(=C(\C#N)C(=O)NCc2ccco2)N(c2ccc(F)cc2)C1=O (stereo not given) | -1 | 0.094 | 1 | i | 0.057 | -3 | . | .
O=C(CCC1CCCCC1)Nc1ccc(S(=O)(=O)Nc2nccs2)cc1 | . | . | . | . | . | -2 | . | .
Cn1c(N)c(C(=O)c2ccccc2)c(=O)n(C)c1=O | . | . | . | . | . | -4 | . | .
CCN1C(=O)/C(=C2/SC(C)=C(C)N2CC)SC1=S | 0 | 3.2* | -10 | i | -1 | -3 | -5.1 | 20
COc1ccc(N2CCN(C(=O)CSc3nnnn3-c3ccc4c(c3)OCCO4)CC2)cc1 | -2 | -3* | 7 | i | -0.3 | -9 | -18 | ?
O=C(O)CSc1nnc(CNc2ccccc2Cl)n1-c1ccccc1 | -2 | 84* | 4 | i | 3* | 0 | ? | -66
O=C(Nc1ccc([N+](=O)[O-])cc1)c1cccnc1Cl | . | . | . | i | . | . | . | .
CC(C)(C)NC(=O)COC(=O)c1snc(C(=O)NC2CCCCC2)c1N | -3 | 4.9* | 21 | . | -0.96* | 3 | -20 | ?
COc1cc(N(C)C)c([N+](=O)[O-])cc1C(=O)NCCN1CCN(c2ccccc2)CC1 | . | . | . | i | . | . | . | .
O=C(Nc1cccc(-c2nc3ncccc3o2)c1)c1ccc(OCc2ccccc2)cc1 | . | . | . | i | . | . | . | .
Cc1ccc(S(=O)(=O)Nc2ccc(Br)cc2C(=O)c2cccc(Cl)c2)cc1 | . | . | . | i | . | . | . | .
COc1ccc(S(=O)(=O)NCCOc2ccccc2)cc1OC | -1 | 2.3* | -3 | i | -0.27 | -2 | -11 | -22
COc1ccc(NC(=O)c2ccco2)cc1NC(=O)c1ccc(C)cc1 | -3 | 0.23 | -19 | i | -0.29 | -2 | . | .
COc1ccc2nc(N3CCCC3)c(C#N)cc2c1 | -5 | 92* | 9 | i | -1.2 | -2 | 1016* | 1175*
Cc1ccc2c(COn3nnc4ccc(S(=O)(=O)N(C)C)cc43)cc(=O)oc2c1C | -2 | 21* | 10 | i | -0.019 | -8 | -10 | -29
O=C(Nc1cnc2ccccc2c1)c1cccc(-n2cnnn2)c1 | -3 | 4.4* | 4 | i | -1 | 0 | ? | -35
Cn1nc(CC(=O)Nc2ccc3c(c2)CCC3)c2ccccc2c1=O | -4 | 11* | 0 | i | -2 | 3 | 33 | 20
O=C(c1cc2n(n1)C(C(F)(F)F)CC(c1ccc(Br)cc1)N2)N1CCOCC1 (stereo not given) | . | . | . | i | . | . | . | .
O=C(C1CCCCC1)N1CCC(c2nc3c(nnn3Cc3ccccc3Cl)c(=O)[nH]2)CC1 | -5 | -0.051 | 18 | i | 0.3 | . | . | .
Cc1c(NC(=O)CSC2=C(C#N)C(c3ccccc3F)CC(=O)N2)c(=O)n(-c2ccccc2)n1C (stereo not given) | -4 | 3.4* | -6 | i | 0.18 | 0 | -27 | ?
O=C(CS(=O)(=O)Cc1ccccc1)N1CCc2ccccc21 | -12 | 23* | -5 | i | -0.13 | 8 | -9.2 | -29
Cc1ccc(S(=O)(=O)c2cc3c(=O)n4ccccc4nc3n(Cc3ccco3)c2=N)cc1 | -9 | -2.4* | 19 | i | 0.052 | -7 | 22 | 17
COc1ccccc1-c1cc(C(F)(F)F)nc(N2CCN(c3ccccc3)CC2)n1 | . | 0.61 | -5 | . | 0.41 | -10 | . | .
CCCCOC(=O)CCc1nc2ccccc2[nH]1 | -3 | 3.6* | 5 | i | 0.34 | 7 | -14 | -44
SMILES | Hsp90 inh | M1 ag | Ecoli tolC | BAP1 block | M1 antag | Ecoli WT expand | M1 agonist conf | M4 ag counter
COc1cc(NC(=O)c2cccc3c2C(=O)N(Cc2cccnc2)C3)cc(OC)c1OC | -4 | 3.2* | -13 | i | -0.94 | -8 | -18 | -24
CCCn1c(=NC(=O)c2ccc3c(c2)OCO3)c(C#N)cc2c(=O)n3cccc(C)c3nc21 | -8 | -1 | -4 | i | 0.17 | . | . | .
CC(=O)Oc1c(Br)cc(N(C(C)=O)S(=O)(=O)c2ccc(Cl)cc2)c2ccccc12 | . | . | . | i | . | . | . | .
O=C(Cc1nc2ccccc2s1)c1ccc(O)cc1O | 2 | -1.8* | 0 | i | 0.24 | -1 | 4.5 | 4.1
c1ccc(-n2c(-c3ccncc3)nnc2-c2cccs2)cc1 | 0 | 9.2* | -9 | i | 0.4 | -3 | ? | ?
CC(=O)Nc1ccc(S(=O)(=O)Nc2ccccc2C#N)cc1 | . | . | . | i | . | . | . | .
O=C(CCCn1c(=O)c2sccc2n(CC(=O)OCc2ccccc2)c1=O)NCc1ccco1 | -5 | 4.7* | 5 | i | -1.4 | -13 | -28* | -72*
CCOC(=O)c1nnn(-c2nonc2N)c1CSc1ccccc1 | . | . | . | . | . | 3 | . | .
COC(=O)c1ccc2c(c1)N(Cc1ccccc1F)C(=O)c1ccccc1S2=O (stereo not given) | -1 | 4.9* | 43 | i | -0.27 | -3 | ? | -24
O=C(Nc1ccc([N+](=O)[O-])cc1)c1cccc(S(=O)(=O)Nc2ccc(I)cc2)c1 | . | . | . | i | . | . | . | .
O=C(CSc1nnnn1C1CC2CCC1C2)Nc1ccnc2ccccc12 (stereo not given) | -5 | 19* | 50 | i | -2.1* | 3 | 12 | -1.3
CCOc1ccc2nc(NC(=O)CS(=O)(=O)c3ccccc3)sc2c1 | -2 | 2.2* | 9 | i | 0.32 | 7 | -16 | -38
OCCNCCCOc1ccc(Cl)cc1Br | . | . | . | . | . | 17 | . | .
COc1ccc(OC)c(C2C3CN(C(C)C)CC=C3C(C#N)=C(N)C2(C#N)C#N)c1 (stereo not given) | 0 | 40* | 2 | i | -0.14 | -3 | 217* | 212*
Cc1cccc2cc(CN(Cc3ccc(F)cc3)Cc3nnnn3C3CCCC3)c(=O)[nH]c12 | -3 | -0.016 | 0 | i | -0.34 | -10 | . | .
CCOc1ccccc1NC(=O)CN(c1cc(C)cc(C)c1)S(=O)(=O)c1c(C)noc1C | -2 | 20* | -8 | i | -0.84 | 2 | -1.1 | -19
O=c1[nH]c2ccccc2nc1N1CCOCC1 | . | . | . | . | . | 3 | . | .
Cc1ccc(NC(=O)CC2Oc3ccc(C)cc3NC2=O)cc1 (stereo not given) | -4 | -0.8 | 5 | i | 0.016 | -4 | . | .
N=c1c(C(=O)NCc2ccco2)cc2c(=O)n3ccccc3nc2n1Cc1ccc(Cl)cc1 | -8 | . | 48 | i | . | -9 | . | .
N#Cc1nc(COc2ccc(Cl)cc2)oc1NCc1ccc2c(c1)OCO2 | -5 | -0.15 | 23 | i | -0.15 | -7 | . | .

High-throughput results from PubChem BioAssay.
